# Measured values taken from publication PMC7490575 (Molecular Diversity, 2020).
# Key:
# [1] = system: A/Puerto Rico/8/34 (H1N1) influenza virus; experiment: Cell protection assay, influenza virus in MDCK cells; format: cell-based, influenza virus A/PR/8/34 (H1N1)
# Coxsackie B3 virus = experiment: Cell protection assay, Coxsackie B3 virus in Vero cells; format: cell-based, coxsackievirus B3
# Procedure, shortened: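 Confluent Vero monolayers given test compound, infected with Coxsackie B3 (m.o.i. 0.01), held 48 h at 36 °C, 5% CO2. Viability read by MTT (OD 540 nm) against virus-only wells; IC50 is 50% cell protection. […] SI = CC50/IC50.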
SMILES,"antiviral activity against influenza virus A/PR/8/34 (H1N1), in words [1]","antiviral activity against Coxsackie B3 virus, in words (Coxsackie B3 virus)"
"O=c1[nH]c(=O)n(CCCc2cn([C@@H]3O[C@H](CO)[C@@H](O)[C@H]3O)nn2)c2ccccc12 [Compound 4h, N1-{[1-(β-D-ribofuranosyl)-1H-1,2,3-triazol-4-yl]propyl}-2,4(1H,3H)-quinazolinedione]",antiviral activity was demonstrated,–
"Cc1[nH]c(=O)[nH]c(=O)c1Cc1cn([C@@H]2O[C@H](CO)[C@@H](O)[C@H]2O)nn1 [Compound 8m, 6-Methyl-5-{[1-(β-D-ribofuranosyl)-1H-1,2,3-triazol-4-yl]methyl}-2,4(1H,3H)-pyrimidinedione]",antiviral activity was demonstrated,–
"Cc1[nH]c(=O)[nH]c(=O)c1CCCc1cn([C@@H]2O[C@H](CO)[C@@H](O)[C@H]2O)nn1 [Compound 8n, 6-Methyl-5-{[1-(β-D-ribofuranosyl)-1H-1,2,3-triazol-4-yl]propyl}-2,4(1H,3H)-pyrimidine-dione]",antiviral activity was demonstrated,–
"Cc1[nH]c(=O)[nH]c(=O)c1CCCCc1cn([C@@H]2O[C@H](CO)[C@@H](O)[C@H]2O)nn1 [Compound 8o, 6-Methyl-5-{[1-(β-D-ribofuranosyl)-1H-1,2,3-triazol-4-yl]butyl}-2,4(1H,3H)-pyrimidinedione]",completely inactive,–
"NC(=O)c1ncn([C@@H]2O[C@H](CO)[C@@H](O)[C@H]2O)n1 [Ribavirin, 1-β-D-ribofuranosyl-1,2,4-triazole-3-carboxamide]",–,inactive
